Source: ChEMBL document CHEMBL4825680, “Structure-based discovery of potent and selective small-molecule inhibitors targeting signal transducer and activator of transcription 3 (STAT3)” (Eur J Med Chem, 2021)
Active and inactive are the calls of the source. The calls are words filed in the database; no cut-off is given here.

How the values were obtained:
[1] = system: MDA-MB-231; test: Induction of apoptosis in human MDA-MB-231 cells assessed as viable cells at 3 uM after 48 hrs by Annexin-V-FITC/propidium iodide staining based flow cytometric analysis (reference value: 93.4%); format: functional; conditions: read-out: Activity
[2] = molecular target: T1, Signal transducer and activator of transcription 3 (Homo sapiens, UniProt P40763); test: Inhibition of phosphorylated STAT3 nuclear translocation in human MDA-MB-231 cells after 12 hrs by immunofluorescence analysis; format: cell-based; conditions: dose 0.3-3 µM
Method in brief: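 MDA-MB-231 cells (constitutively active STAT3) treated with vehicle or compound for 12 h. Immunofluorescence staining with a p-STAT3-specific primary antibody and an Alexa Fluor secondary antibody.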

[3] = system: Breast cancer cell line; test: Antitumor activity against patient-derived breast cancer cells xenografted in NOD/SCID mouse assessed as reduction in Ki67 expression at 5 to 15 mg/kg, iv administered once daily for 20 days by immunohistochemical analysis; format: functional, organism-based; conditions: Homo sapiens, dose 5-15 mg/kg, time 20.0 day
[4] = Toxicity in mouse xenografted with human MDA-MB-231-4175 cells assessed as morphological change in lung at 5 to 15 mg/kg, […] once daily for 20 days by HE staining based assay; format: organism-based; conditions: in vivo, iv, 480 h, dose 5-15 mg/kg, time 20 day
Method in brief: (§1)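 Female NOD-SCID mice aged 4–5 weeks, given 2×10^6–3×10^6 MDA-MB-231-4175 cells subcutaneously in the flank. At about 100 mm³ tumour volume, randomised n=6/group: vehicle (PBS with 15% Cremophor EL), 5 or 15 mg/kg intraperitoneally daily. Killed at day 20; heart, liver, spleen, lung and kidney collected for morphological examination.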

[5] = system: MDA-MB-468; test: Inhibition of colony formation in human MDA-MB-468 cells at 0.3 uM after 10 to 15 days by crystal violet staining based assay; format: functional, cell-based; conditions: time 10-15 day
Method in brief: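 Cells seeded at 0.5×10^3–1×10^3 per well; compound added the next day. Medium and compound renewed every 2–3 days. After about 10–15 days, colonies fixed with 4% paraformaldehyde, stained with crystal violet, scanned and quantified by image analysis. Triplicate.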

[6] = Antitumor activity against patient-derived breast cancer cells xenografted in NOD/SCID mouse assessed as tumor growth inhibition at 15 mg/kg, ip administered once daily for 20 days; conditions: Homo sapiens, Breast cancer cell line, 480 h, read-out: TGI
[7] = molecular target: T1, Signal transducer and activator of transcription 3; test: Inhibition of STAT3 phosphorylation at Tyr705 residue in human MDA231-LM2-4175 cells after 3 hrs by Western blotting analysis; format: cell-based; conditions: dose 0.3-3 µM
[8] = system: MDA-MB-231; test: Inhibition of cell invasion in human MDA-MB-231 cells incubated for 12 hrs by crystal violet staining based transwell assay; format: functional; conditions: dose 1-3 µM
Method in brief: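 Cells seeded at 1.5×10^4–3×10^4 per well in the upper chamber of 8.0 µm pore Transwell inserts and treated with graded compound for 12 h. Non-invading cells removed with cotton. Invaded cells fixed in 4% paraformaldehyde, stained with crystal violet, photographed and counted. Triplicate.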

[9] = Toxicity in mouse xenografted with human MDA-MB-231-4175 cells assessed as morphological change in liver at 5 to 15 mg/kg, […] once daily for 20 days by HE staining based assay; format: organism-based; conditions: in vivo, iv, dose 5-15 mg/kg, time 20 day; method in brief: as §1
[10] = molecular target: T1, Signal transducer and activator of transcription 3; test: Inhibition of HA-tagged STAT3 dimerization (unknown origin) expressed in HEK293T cells after 24 hrs by confocal microscopic analysis; format: cell-based; conditions: dose 1-3 µM
Method in brief: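 HEK-293T cells transfected with HA-STAT3 and Flag-STAT3. After 24 h, treated with vehicle (0.1% DMSO) or compound for 24 h, with IL-6 100 ng/mL added for 30 min. Fixed in paraformaldehyde, permeabilised with Triton X-100, stained with anti-HA and anti-Flag plus Alexa 488/555 secondaries and DAPI. Confocal imaging for colocalisation.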

[11] = Toxicity in NOD/SCID mouse xenografted with patient-derived breast cancer cells assessed as lethargy at 5 to 15 mg/kg, iv administered once daily for 20 days; format: organism-based; conditions: in vivo, 480 h, dose 5-15 mg/kg, time 20 day
[12] = molecular target: T2, Signal transducer and activator of transcription 5A (Homo sapiens) (UniProt P42229); test: Inhibition of STAT5 DNA binding in human MDA-MB-468 cells at 3 uM after 3 hrs by EMSA analysis; format: cell-based
T2 sequence (whole entry): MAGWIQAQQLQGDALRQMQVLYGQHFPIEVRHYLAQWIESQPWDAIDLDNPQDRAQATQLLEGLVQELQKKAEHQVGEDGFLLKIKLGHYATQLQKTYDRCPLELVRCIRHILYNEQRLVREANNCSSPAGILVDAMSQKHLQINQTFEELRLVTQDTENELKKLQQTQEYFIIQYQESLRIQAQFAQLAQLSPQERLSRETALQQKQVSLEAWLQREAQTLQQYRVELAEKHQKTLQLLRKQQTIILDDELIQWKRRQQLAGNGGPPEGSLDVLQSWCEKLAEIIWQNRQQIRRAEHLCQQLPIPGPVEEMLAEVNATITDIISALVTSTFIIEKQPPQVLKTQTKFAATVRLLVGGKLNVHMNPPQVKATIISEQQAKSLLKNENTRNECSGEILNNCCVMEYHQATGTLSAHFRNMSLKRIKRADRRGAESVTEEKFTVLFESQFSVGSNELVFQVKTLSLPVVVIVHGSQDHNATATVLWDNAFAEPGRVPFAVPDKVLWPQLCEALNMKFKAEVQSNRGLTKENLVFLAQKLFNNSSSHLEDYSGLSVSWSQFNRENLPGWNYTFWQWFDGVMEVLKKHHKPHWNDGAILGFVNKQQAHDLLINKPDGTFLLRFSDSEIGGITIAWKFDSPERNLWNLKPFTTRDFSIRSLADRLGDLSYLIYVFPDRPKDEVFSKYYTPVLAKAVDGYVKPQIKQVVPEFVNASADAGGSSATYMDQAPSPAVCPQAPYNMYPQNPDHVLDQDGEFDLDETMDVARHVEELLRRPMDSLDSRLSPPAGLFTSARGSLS
Method in brief: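 Cells exposed to vehicle or compound for 3 h. Nuclear extracts prepared and BCA-quantified. Nuclear protein (8–10 µg) incubated with biotinylated STAT3 or STAT5 probe, resolved on 6% native polyacrylamide gel, transferred to nylon membrane and detected with a gel-shift kit.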

T1 sequence (P40763 whole entry): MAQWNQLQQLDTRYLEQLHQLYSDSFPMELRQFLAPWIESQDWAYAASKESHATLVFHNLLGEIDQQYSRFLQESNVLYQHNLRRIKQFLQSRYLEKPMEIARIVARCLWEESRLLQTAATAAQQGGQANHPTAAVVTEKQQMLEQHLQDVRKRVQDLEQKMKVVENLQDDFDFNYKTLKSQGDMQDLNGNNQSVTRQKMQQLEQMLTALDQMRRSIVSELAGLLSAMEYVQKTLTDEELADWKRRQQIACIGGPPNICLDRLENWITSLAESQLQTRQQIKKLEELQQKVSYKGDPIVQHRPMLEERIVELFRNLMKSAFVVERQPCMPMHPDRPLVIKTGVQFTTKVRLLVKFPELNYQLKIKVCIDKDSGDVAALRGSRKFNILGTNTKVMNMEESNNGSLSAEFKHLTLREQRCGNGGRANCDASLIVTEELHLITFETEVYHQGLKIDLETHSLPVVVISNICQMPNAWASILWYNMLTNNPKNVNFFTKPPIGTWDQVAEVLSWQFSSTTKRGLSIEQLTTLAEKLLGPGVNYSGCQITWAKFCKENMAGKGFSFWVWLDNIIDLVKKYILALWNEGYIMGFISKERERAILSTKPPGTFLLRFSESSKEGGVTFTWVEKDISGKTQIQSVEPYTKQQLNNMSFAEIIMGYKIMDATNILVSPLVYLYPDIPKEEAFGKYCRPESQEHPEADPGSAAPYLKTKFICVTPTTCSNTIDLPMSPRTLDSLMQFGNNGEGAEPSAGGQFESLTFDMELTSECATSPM

For O=C(Cc1c(-c2ccccc2)nc2ccccn12)Nc1ccc2c(c1)S(=O)(=O)C=C2, the viability at 3 µM [1] was 73.9%, the inhibition [2] was “Dose-Dependent Effect” and the Activity [3] was “Active”. The Activity [4] was “Non-Toxic”, the inhibition [5] was “Active” and the inhibition in vivo at 15 mg/kg [6] was 68.9%. The inhibition [7] was “Dose-Dependent Effect”, the inhibition [8] was “Dose-Dependent Effect” and the Activity [9] was “Non-Toxic”. The inhibition [10] was “Dose-Dependent Effect”, the Activity [11] was “Non-Toxic” and the inhibition [12] was “inactive”.
